{"source": "ChEMBL document CHEMBL4007405", "about": "(J Med Chem, 2017)", "key": {"[1]": {"target": "T1, Lethal factor (Bacillus anthracis) (UniProt P15917)", "T1 sequence (whole entry)": "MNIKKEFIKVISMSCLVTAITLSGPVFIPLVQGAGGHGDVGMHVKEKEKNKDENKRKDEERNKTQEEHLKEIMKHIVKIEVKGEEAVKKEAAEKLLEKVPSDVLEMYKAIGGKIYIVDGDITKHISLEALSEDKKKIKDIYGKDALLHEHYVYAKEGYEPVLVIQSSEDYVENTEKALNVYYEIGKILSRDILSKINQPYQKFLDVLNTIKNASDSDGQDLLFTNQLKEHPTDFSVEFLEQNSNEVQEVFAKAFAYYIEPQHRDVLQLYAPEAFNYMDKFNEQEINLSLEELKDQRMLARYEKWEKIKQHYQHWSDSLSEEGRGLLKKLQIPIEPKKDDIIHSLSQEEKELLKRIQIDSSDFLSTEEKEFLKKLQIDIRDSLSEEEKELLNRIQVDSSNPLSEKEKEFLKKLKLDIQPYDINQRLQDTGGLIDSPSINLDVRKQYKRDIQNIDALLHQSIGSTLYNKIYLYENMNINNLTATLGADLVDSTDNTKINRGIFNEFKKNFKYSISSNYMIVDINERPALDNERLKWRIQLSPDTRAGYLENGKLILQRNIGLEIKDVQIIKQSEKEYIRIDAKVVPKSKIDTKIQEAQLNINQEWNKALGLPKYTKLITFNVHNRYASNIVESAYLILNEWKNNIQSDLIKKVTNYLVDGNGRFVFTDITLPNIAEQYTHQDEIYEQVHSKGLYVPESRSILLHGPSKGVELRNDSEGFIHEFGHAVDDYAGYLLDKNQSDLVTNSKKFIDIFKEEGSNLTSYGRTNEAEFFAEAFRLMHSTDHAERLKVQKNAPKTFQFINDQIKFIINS", "experiment": "(§1) Inhibition of Bacillus anthracis lethal factor protease preincubated for 30 mins prior to addition of substrate containing fluorescent proteins CyPet and YPet measured every 2 mins for 3 hrs by FRET assay", "how_it_was_run": "(§2)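 Preincubated with peptide from 1 nM to 10 μM for 30 min at room temperature. CyPet–YPet substrate (LF consensus sequence with (GGS)6 linkers) then added to a final 10 nM. FRET read every 2 min for 3 h with excitation at 405 nm and emission ratio It/I0 at 535 nm. Initial velocities fitted to log(inhibitor)–response with variable Hill slope. Run in triplicate.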"}, "[2]": {"target": "T2, Lethal factor (Bacillus anthracis, UniProt P15917)", "T2 sequence (P15917 whole entry)": "T1 sequence (whole entry)", "experiment": "as §1", "how_it_was_run": "as §2"}, "[3]": {"target": "Disintegrin and metalloproteinase domain-containing protein 17 (Homo sapiens) (UniProt P78536)", "sequence (P78536 whole entry, the tested form may be a part)": "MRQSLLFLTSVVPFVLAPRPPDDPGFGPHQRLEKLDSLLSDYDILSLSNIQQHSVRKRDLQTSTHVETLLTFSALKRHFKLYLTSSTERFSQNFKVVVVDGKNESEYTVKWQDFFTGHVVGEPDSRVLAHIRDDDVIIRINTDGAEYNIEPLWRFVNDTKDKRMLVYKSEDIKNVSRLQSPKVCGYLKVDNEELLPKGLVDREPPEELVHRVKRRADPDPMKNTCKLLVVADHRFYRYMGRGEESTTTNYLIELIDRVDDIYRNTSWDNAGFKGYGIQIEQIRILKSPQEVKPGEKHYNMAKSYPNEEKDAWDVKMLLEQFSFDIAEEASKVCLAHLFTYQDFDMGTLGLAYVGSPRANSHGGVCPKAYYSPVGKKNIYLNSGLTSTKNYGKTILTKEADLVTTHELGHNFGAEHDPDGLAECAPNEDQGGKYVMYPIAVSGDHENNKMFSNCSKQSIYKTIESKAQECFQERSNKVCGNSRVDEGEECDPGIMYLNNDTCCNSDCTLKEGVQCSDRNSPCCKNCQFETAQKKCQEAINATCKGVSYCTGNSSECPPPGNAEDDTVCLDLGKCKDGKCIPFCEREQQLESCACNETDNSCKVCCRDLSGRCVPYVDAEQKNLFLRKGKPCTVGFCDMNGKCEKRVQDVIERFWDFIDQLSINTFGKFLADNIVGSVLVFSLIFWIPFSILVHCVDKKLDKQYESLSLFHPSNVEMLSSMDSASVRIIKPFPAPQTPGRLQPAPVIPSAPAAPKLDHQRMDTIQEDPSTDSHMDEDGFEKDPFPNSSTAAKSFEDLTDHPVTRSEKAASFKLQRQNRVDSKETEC", "experiment": "Inhibition of recombinant human glycosylated his-tagged TACE catalytic domain (233 to 477 residues) assessed as inhibition of proteolytic activity preincubated for 30 mins prior to addition of Mca-Pro-Leu-Ala-Gln-Ala-Val-Dpa-Arg-Ser-Ser-Ser-Arg-NH2 as substrate measured every 2 mins for 3 hrs by fluorescence analysis", "how_it_was_run": "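TACE catalytic domain (233-477) at 2 nM in 2.5 μM ZnCl2, 25 mM Tris-HCl, pH 8.0. Preincubated with peptide from 1 nM to 10 μM for 30 min at room temperature. Fluorogenic Mca/Dpa substrate then added to a final 3 μM. Fluorescence read every 2 min for 3 h (excitation 320 nm, emission 405 nm). Initial velocities fitted to log(inhibitor)–response with variable Hill slope.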"}, "[4]": {"tested_on": "HeLa", "experiment": "Cytotoxicity against human HeLa cells up to 100 uM after 48 hrs by MTT assay", "type": "cell-based", "how_it_was_run": "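HeLa cells grown in DMEM with 10% FBS, penicillin and streptomycin at 37° C, 5% CO2. About 3 × 10^3 cells per well were seeded for 24 h, washed with PBS, then exposed to peptides in DMEM/10% FBS for 48 h at 37° C. MTT was added for 2 h and formazan dissolved in DMSO. Absorbance read at 595 nm with 670 nm background subtracted.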"}, "[5]": {"target": "T2, Lethal factor"}}, "note": "Positions of bridges follow the written chain, without caps; N, C: chain ends. Residues, ends and D or L forms follow the SMILES beside them."}
{"smiles": "CC[C@H](C)[C@@H]1NC(=O)[C@@H]2CSSC[C@H](NC(=O)[C@H](CCCNC(=N)N)NC(=O)[C@@H]3CSSC[C@H](NC1=O)C(=O)N[C@@H]([C@@H](C)O)C(=O)N[C@@H](CCCNC(=N)N)C(=O)NCC(=O)N[C@@H](Cc1ccccc1)C(=O)N3)C(=O)N[C@@H](CC(C)C)C(=O)N[C@H]1CSSC[C@H](NC(=O)[C@H](C(C)C)NC(=O)CNC(=O)[C@H](CCCNC(=N)N)NC(=O)[C@H](CCCNC(=N)N)NC1=O)C(=O)N[C@@H](CCCNC(=N)N)C(=O)N2", "note": "(cyclo(GFCRCLCRRGVCRCICTR); disulfide 3-16, 5-14, 7-12)", "values": [{"measurement": "inhibition", "setting": "[1]", "value": "Dose-dependent effect"}, {"measurement": "IC50", "setting": "[2]", "value": 390, "unit": "nM"}, {"measurement": "inhibition", "setting": "[3]", "value": "Dose-dependent effect"}, {"measurement": "Activity", "setting": "[4]", "value": "Non-Toxic"}, {"measurement": "IC50", "setting": "[5]", "value": 1060, "unit": "nM"}]}
